Laboratory results taken from ChEMBL document CHEMBL4765336, “Discovery of coumarin derivatives as potent and selective cyclin-dependent kinase 9 (CDK9) inhibitors with high antitumour activity” (Eur J Med Chem, 2020).

Experiments:
HepG2 = test: Antiproliferative activity against human HepG2 cells assessed as inhibition of cell growth incubated for 72 hrs by Celltiter-Glo luminescent assay; assay type: functional, cell-based; settings: HepG2, 72 h
Summary of the method: (§1)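 Cells seeded in growth medium and held overnight at 37 °C; medium-only wells served as background. DMSO stocks were diluted in medium to 3× final and added; cells incubated 72 h at 37 °C, 5% CO2. Viability read by CellTiter-Glo luminescence after 60 min at room temperature. IC50 from curve fit, mean of duplicate.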

[1] = Tmax in ICR mouse at 30 mg/kg, po measured up to 24 hrs by LC-MS/MS analysis; assay type: ADME, organism-based; settings: in vivo
Summary of the method: (§2)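 Male ICR mice (25.1–28.8 g, n=9), fasted overnight (12 h), single oral gavage 30 mg/kg as 3 mg/mL in 0.5% CMC-Na with 0.2% Tween 80. Venous blood drawn into EDTA-K2 at 0, 0.25, 0.5, 1, 2, 4, 8, 24 h. Plasma protein-precipitated with ACN and run on LC-MS/MS (C18, formic acid/ACN). Noncompartmental parameters taken from composite mean concentration-time data.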

[2] = Clearance in ICR mouse at 2 mg/kg, iv measured up to 24 hrs by LC-MS/MS analysis; assay type: ADME, organism-based; settings: in vivo
Summary of the method: (§3)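 Male ICR mice (25.1–28.8 g, n=9), fasted 12 h, given a single i.v. dose of 2.0 mg/kg at 0.4 mg/mL in DMSO/PEG200/saline (1:1:3). Blood sampled at 0, 0.083, 0.25, 0.5, 1, 2, 4, 8, 24 h. Plasma ACN-precipitated and quantified by LC-MS/MS. Parameters derived from composite mean plasma concentration-time data.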

A549 = test: Antiproliferative activity against human A549 cells assessed as inhibition of cell growth incubated for 72 hrs by Celltiter-Glo luminescent assay; assay type: functional, cell-based; settings: A549, 72 h; summary of the method: as §1
CDK2/Cyclin A2 = CDK2/Cyclin A2 (Homo sapiens, UniProt P24941); test: Inhibition of CDK2/Cyclin A (unknown origin) preincubated for 20 mins followed by ATP addition and measured after 120 mins in presence of [33P-gamma] ATP by hotspot kinase assay; assay type: protein-complex assay
Summary of the method: (§4)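 Radiometric filter-binding assay: kinase and substrate in 20 mM Hepes pH 7.5, 10 mM MgCl2, 1 mM EGTA, 0.02% Brij35, 0.02 mg/mL BSA, 0.1 mM Na3VO4, 2 mM DTT, 1% DMSO. Compound (top 1/10/27 μM, 3-fold serial dilutions) preincubated 20 min at 25 °C. ATP plus [γ-33P]ATP added to 10 μM final, reacted 120 min at 25 °C. IC50 from curve fit, duplicate mean.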

[3] = Initial plasma concentration in ICR mouse at 2 mg/kg, iv measured up to 24 hrs by LC-MS/MS analysis; assay type: ADME, organism-based; summary of the method: as §3
[4] = Cmax in ICR mouse at 30 mg/kg, po measured up to 24 hrs by LC-MS/MS analysis; assay type: ADME, organism-based; parameters: route oral, dose 30 mg/kg, time <=24; settings: in vivo; summary of the method: as §2
[5] = target: Cyclin-C/Cyclin-dependent kinase 19 (Homo sapiens, UniProt Q9BWU1); test: Inhibition of CDK19/Cyclin C (unknown origin) preincubated for 20 mins followed by ATP addition and measured after 120 mins in presence of [33P-gamma] ATP by hotspot kinase assay; assay type: protein-complex assay; summary of the method: as §4
A-375 = test: Antiproliferative activity against human A-375 cells assessed as inhibition of cell growth incubated for 72 hrs by Celltiter-Glo luminescent assay; assay type: functional, cell-based; settings: A-375, 72 h; summary of the method: as §1
SW-620 = test: Antiproliferative activity against human SW-620 cells assessed as inhibition of cell growth incubated for 72 hrs by Celltiter-Glo luminescent assay; assay type: functional, cell-based; settings: SW-620, 72 h; summary of the method: as §1
[6] = AUC (0 to t) in ICR mouse at 30 mg/kg, po measured up to 24 hrs by LC-MS/MS analysis; assay type: ADME, organism-based; parameters: route oral, dose 30 mg/kg, time <=24; settings: in vivo; summary of the method: as §2
[7] = Metabolic stability in rat liver microsomes assessed as half life at 1 uM incubated up to 60 mins in presence of NADPH by LC-MS/MS analysis; assay type: ADME, Microsome
Summary of the method: (§5)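 Liver microsomes (0.5 mg/mL) incubated at 37 °C with compound at 1.0 μM final, 3 mM MgCl2 and 1 mM NADPH in 100 mM PBS pH 7.4. Samples taken at 0, 5, 15, 30, 60 min; remaining parent measured by LC-MS/MS. k = −slope, T1/2 = 0.693/k, CLint = k/microsomal protein concentration. Midazolam served as control.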

[8] = Metabolic stability in dog liver microsomes assessed as intrinsic clearance at 1 uM incubated up to 60 mins in presence of NADPH by LC-MS/MS analysis; assay type: ADME, Canis lupus familiaris, Microsome; settings: read-out: CLH; summary of the method: as §5
[9] = Metabolic stability in human liver microsomes assessed as intrinsic clearance at 1 uM incubated up to 60 mins in presence of NADPH by LC-MS/MS analysis; assay type: ADME, Microsome; settings: read-out: CLH; summary of the method: as §5
PANC-1 = test: Antiproliferative activity against human PANC-1 cells assessed as inhibition of cell growth incubated for 72 hrs by Celltiter-Glo luminescent assay; assay type: functional, cell-based; settings: PANC-1, 72 h; summary of the method: as §1
[10] = target: Glycogen synthase kinase-3 (Homo sapiens) (UniProt P49840+P49841); test: Inhibition of GSK3alpha/beta (unknown origin) assessed as enzyme activity at 1 uM preincubated for 20 mins followed by ATP addition and measured after 120 mins in presence of [33P-gamma] ATP by hotspot kinase assay relative to control; assay type: protein assay; parameters: scale not given: the % may be the effect or the level left; settings: time 140.0 min
Summary of the method: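 Radiometric filter-binding kinase assay, buffer pH 7.5 with 10 mM MgCl2 and 1% DMSO. Compound tested at a single 1.0 μM, preincubated 20 min at 25 °C. Reaction started with ATP/[γ-33P]ATP at 10 μM final, run 120 min at 25 °C. Remaining % enzyme activity reported, n=2.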

[11] = Metabolic stability in human liver microsomes assessed as half life at 1 uM incubated up to 60 mins in presence of NADPH by LC-MS/MS analysis; assay type: ADME, Microsome; summary of the method: as §5
[12] = Half life in ICR mouse at 2 mg/kg, iv measured up to 24 hrs by LC-MS/MS analysis; assay type: ADME, organism-based; settings: in vivo; summary of the method: as §3
[13] = Volume of distribution at steady state in ICR mouse at 2 mg/kg, iv measured up to 24 hrs by LC-MS/MS analysis; assay type: ADME, organism-based; settings: in vivo, read-out: Vdss; summary of the method: as §3
[14] = Metabolic stability in rat liver microsomes assessed as intrinsic clearance at 1 uM incubated up to 60 mins in presence of NADPH by LC-MS/MS analysis; assay type: ADME, Microsome; settings: read-out: CLH; summary of the method: as §5
[15] = Metabolic stability in monkey liver microsomes assessed as half life at 1 uM incubated up to 60 mins in presence of NADPH by LC-MS/MS analysis; assay type: ADME, Macaca mulatta, Microsome; settings: rhesus monkey; summary of the method: as §5
[16] = AUC (0 to infinity) in ICR mouse at 2 mg/kg, iv measured up to 24 hrs by LC-MS/MS analysis; assay type: ADME, organism-based; parameters: route intravenous, dose 2 mg/kg, time <=24; settings: in vivo
[17] = target: Voltage-gated inwardly rectifying potassium channel KCNH2 (Homo sapiens, UniProt Q12809); test: Inhibition of fluorescently labeled tracer binding to human ERG by competitive binding assay
Summary of the method: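 Fluorescent tracer competition assay against a membrane preparation containing hERG.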

MV4-11 = test: Antitumor activity against human MV4-11 cells xenografted in Balb/c nude mouse assessed as tumor growth inhibition at 40 mg/kg, iv administered once daily for 21 days and measured twice a week by vernier caliper method relative to control; assay type: functional; settings: MV4-11, iv, 504 h, time 21 day, read-out: TGI

Chain of Cyclin-C/Cyclin-dependent kinase 19 (Q9BWU1 whole entry): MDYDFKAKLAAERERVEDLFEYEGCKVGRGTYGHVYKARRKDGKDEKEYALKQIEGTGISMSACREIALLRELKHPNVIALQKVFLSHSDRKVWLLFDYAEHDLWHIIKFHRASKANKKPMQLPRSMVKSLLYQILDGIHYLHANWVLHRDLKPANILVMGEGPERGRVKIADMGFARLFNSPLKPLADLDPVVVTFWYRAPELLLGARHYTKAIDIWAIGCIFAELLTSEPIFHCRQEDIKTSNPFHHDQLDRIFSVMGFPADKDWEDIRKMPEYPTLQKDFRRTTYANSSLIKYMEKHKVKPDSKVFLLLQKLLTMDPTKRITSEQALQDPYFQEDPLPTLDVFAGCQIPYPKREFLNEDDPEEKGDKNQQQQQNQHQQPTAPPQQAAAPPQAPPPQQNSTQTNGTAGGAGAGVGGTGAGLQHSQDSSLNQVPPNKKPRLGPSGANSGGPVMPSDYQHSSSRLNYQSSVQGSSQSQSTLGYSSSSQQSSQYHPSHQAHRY
Chain of Cyclin-C/Cyclin-dependent kinase 19 (P24863 whole entry, further chain): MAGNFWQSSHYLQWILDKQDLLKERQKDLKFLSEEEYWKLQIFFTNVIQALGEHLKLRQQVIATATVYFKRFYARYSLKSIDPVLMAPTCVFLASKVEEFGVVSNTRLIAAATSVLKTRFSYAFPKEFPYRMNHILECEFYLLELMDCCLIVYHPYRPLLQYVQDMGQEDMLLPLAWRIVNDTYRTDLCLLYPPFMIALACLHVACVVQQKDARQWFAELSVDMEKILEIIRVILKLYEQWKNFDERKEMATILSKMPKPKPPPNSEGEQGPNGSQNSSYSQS
Chain of Voltage-gated inwardly rectifying potassium channel KCNH2 (Q12809 whole entry): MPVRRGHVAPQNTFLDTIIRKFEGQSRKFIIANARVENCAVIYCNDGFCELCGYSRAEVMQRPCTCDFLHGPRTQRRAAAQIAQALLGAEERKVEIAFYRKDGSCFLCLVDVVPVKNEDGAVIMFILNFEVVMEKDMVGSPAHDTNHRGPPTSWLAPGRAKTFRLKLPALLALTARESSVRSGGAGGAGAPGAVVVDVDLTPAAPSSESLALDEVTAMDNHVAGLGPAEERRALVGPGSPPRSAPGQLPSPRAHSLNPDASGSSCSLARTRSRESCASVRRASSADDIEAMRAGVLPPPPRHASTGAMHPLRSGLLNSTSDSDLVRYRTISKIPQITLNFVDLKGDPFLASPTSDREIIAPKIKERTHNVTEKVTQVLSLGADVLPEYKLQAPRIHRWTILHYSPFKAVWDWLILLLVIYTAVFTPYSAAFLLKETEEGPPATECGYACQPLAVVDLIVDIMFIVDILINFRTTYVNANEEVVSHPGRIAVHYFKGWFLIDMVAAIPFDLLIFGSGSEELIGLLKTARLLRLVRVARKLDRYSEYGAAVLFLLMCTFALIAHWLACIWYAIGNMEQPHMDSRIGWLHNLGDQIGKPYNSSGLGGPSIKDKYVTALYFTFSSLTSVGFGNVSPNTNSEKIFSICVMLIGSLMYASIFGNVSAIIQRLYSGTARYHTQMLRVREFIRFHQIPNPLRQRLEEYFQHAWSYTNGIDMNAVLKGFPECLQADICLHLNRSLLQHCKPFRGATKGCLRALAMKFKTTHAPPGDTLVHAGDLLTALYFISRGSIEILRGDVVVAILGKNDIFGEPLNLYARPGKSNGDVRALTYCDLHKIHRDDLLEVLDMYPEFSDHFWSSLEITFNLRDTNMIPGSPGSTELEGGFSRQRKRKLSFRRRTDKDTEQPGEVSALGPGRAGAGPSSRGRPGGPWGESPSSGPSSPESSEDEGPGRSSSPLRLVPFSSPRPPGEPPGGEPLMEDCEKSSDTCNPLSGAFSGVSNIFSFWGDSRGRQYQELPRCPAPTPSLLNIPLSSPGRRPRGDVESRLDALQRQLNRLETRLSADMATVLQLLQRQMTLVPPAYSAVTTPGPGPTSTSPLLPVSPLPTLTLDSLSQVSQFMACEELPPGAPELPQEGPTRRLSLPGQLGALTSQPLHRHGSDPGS
Chain of Glycogen synthase kinase-3 (Homo sapiens) (P49840 whole entry, looked up): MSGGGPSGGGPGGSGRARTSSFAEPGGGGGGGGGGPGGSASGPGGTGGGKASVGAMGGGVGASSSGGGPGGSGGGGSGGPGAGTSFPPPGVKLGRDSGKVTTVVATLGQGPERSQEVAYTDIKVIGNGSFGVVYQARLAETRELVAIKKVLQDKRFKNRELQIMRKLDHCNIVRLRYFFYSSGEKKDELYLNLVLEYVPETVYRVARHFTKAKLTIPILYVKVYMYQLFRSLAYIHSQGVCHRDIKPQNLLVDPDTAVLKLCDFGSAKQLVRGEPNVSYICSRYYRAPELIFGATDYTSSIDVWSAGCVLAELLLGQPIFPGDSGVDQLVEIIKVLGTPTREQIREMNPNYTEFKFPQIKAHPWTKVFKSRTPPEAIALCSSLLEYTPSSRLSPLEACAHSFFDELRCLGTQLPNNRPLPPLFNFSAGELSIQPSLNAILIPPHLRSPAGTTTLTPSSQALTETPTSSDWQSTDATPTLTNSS
Chain of Glycogen synthase kinase-3 (Homo sapiens) (P49841 whole entry, looked up): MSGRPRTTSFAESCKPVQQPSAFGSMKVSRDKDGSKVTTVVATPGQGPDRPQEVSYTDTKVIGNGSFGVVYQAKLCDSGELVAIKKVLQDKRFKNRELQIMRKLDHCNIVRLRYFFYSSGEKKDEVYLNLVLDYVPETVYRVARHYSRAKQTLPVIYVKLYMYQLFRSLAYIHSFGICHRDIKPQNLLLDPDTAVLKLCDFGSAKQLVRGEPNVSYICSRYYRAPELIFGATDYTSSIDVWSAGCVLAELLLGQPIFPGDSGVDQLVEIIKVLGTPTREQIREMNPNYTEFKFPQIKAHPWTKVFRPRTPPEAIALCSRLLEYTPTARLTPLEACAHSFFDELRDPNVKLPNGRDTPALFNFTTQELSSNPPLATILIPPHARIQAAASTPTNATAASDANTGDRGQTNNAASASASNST

COc1cc(F)ccc1-c1nc(Nc2ccc3c(N4CCOCC4)c(C(C)=O)c(=O)oc3c2)ncc1F
IC50 (HepG2): 100 nM
Tmax [1]: 15 min
clearance [2]: 59.3 mL/min/kg
IC50 (A549): 470 nM
IC50 (CDK2/Cyclin A2): 320 nM
C0 at 24 h [3]: 3060 ng/mL
Cmax [4]: 665 ng/mL
IC50 [5]: 15500 nM
IC50 (A-375): 90 nM
IC50 (SW-620): 430 nM
AUC(0-t) at 24 h [6]: 1200 ng·h/mL
half-life at 1 µM [7]: 2.01 min
microsomal CLint at 1 µM [8]: 98.7 µL/min/mg
microsomal CLint at 1 µM [9]: 38.8 µL/min/mg
IC50 (PANC-1): 300 nM
Activity [10]: < 10%
half-life at 1 µM [11]: 35.7 min
half-life [12]: 13.8 min
Vd [13]: 0.67 L/kg
microsomal CLint at 1 µM [14]: 689 µL/min/mg
half-life at 1 µM [15]: 24.2 min
AUC(0-inf) [16]: 561 ng·h/mL
IC50 [17]: 10100 nM
inhibition in vivo at 40 mg/kg (MV4-11): 100%
